Reference: ChEMBL document CHEMBL4330160, “Prenylated Indole Diterpene Alkaloids from a Mine-Soil-Derived Tolypocladium sp” (J Nat Prod, 2019)
Converted amounts (≈) assume the structure as drawn. The source made the active and inactive calls. No cut-off for these calls is given here.

Assays:
[1] = test system: A549; assay: Cytotoxicity against human A549 cells after 48 hrs by CCK8 assay; type: functional, cell-based; conditions: A549, 48 h
How it was run: (§1)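 Cells grown in DMEM with 10% FBS at 37 °C, 5% CO2. Seeded at 5000 cells/well and left 16 h, then exposed to a range of concentrations in growth medium for 48 h. Viability read by CCK-8 absorbance as percent of untreated control. IC50 taken from a sigmoidal curve; camptothecin was the positive control.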

[2] = test system: Huh-7; assay: Cytotoxicity against human HuH7 cells after 48 hrs by CCK8 assay; type: functional, cell-based; conditions: Huh-7, 48 h; how it was run: as §1
[3] = test system: LN-229; assay: Cytotoxicity against human LN229 cells after 48 hrs by CCK8 assay; type: functional, cell-based; conditions: LN-229, 48 h; how it was run: as §1
[4] = Cytotoxicity against human MGC cells after 48 hrs by CCK8 assay; type: functional, cell-based; how it was run: as §1
[5] = test system: MHCC97H; assay: Cytotoxicity against human MHCC97H cells after 48 hrs by CCK8 assay; type: functional, cell-based
How it was run: (§2)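 Cultured in DMEM with 10% FBS at 37 °C under 5% CO2. After a 16 h attachment, cells were treated with varying concentrations for 48 h. CCK-8 absorbance was expressed as percent of control and IC50 derived by sigmoidal curve fitting; camptothecin was the positive control.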

[6] = test system: LoVo; assay: Cytotoxicity against human LoVo cells after 48 hrs by CCK8 assay; type: functional, cell-based; how it was run: as §2
[7] = test system: MDA-MB-231; assay: Cytotoxicity against human MDA231 cells after 48 hrs by CCK8 assay; type: functional, cell-based; conditions: MDA-MB-231, 48 h
How it was run: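 MDA231 cells kept in DMEM with 10% FBS at 37 °C, 5% CO2. Seeded at 10 000 cells/well and settled 16 h, then given graded concentrations for 48 h. Viability measured by CCK-8 absorbance relative to control cells, with IC50 from a sigmoidal fit; camptothecin served as the positive control.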

[8] = test system: Bacillus cereus; assay: Antibacterial activity against Bacillus cereus after 3 to 7 days by broth dilution assay; type: functional
[9] = test system: Staphylococcus aureus; assay: Antibacterial activity against Methicillin-resistant Staphylococcus aureus after 3 to 7 days by broth dilution assay; type: functional
How it was run: (§3)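 Modified broth dilution with bacterial suspensions at 10^6 CFU/mL. Test and ciprofloxacin control stocks were 1 mg/mL in DMSO. Serial dilution and MIC read-out followed the antifungal microdilution procedure.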

[10] = test system: Micrococcus luteus; assay: Antibacterial activity against Micrococcus lysodeikticus after 3 to 7 days by broth dilution assay; type: functional
[11] = test system: Salmonella paratyphi; assay: Antibacterial activity against Bacterium paratyphosum after 3 to 7 days by broth dilution assay; type: functional, Salmonella enterica subsp. enterica serovar Paratyphi A; conditions: Salmonella enterica; how it was run: as §3
[12] = test system: Bacillus subtilis; assay: Antibacterial activity against Bacillus subtilis after 3 to 7 days by broth dilution assay; type: functional
[13] = test system: Klebsiella aerogenes; assay: Antibacterial activity against Enterobacter aerogenes after 3 to 7 days by broth dilution assay; type: functional
[14] = test system: Fusarium oxysporum; assay: Antifungal activity against Fusarium oxysporum Schlecht after 3 to 7 days by microbroth dilution method; type: functional, organism-based
How it was run: (§4)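 Microbroth dilution with fungal cultures at 10^4 mycelia fragments/mL. Test samples and ketoconazole were 1 mg/mL DMSO stocks. 180 μL culture plus 20 μL stock in the first well gave 100 μg/mL final, followed by serial dilution. Run in triplicate, incubated at 28 °C for 3−7 days, and MIC determined.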

[15] = test system: Alternaria solani; assay: Antifungal activity against Alternaria solani Sorauer after 3 to 7 days by microbroth dilution method; type: functional, organism-based; how it was run: as §4
[16] = test system: Rhizoctonia solani; assay: Antifungal activity against Rhizoctonia solani after 3 to 7 days by microbroth dilution method; type: functional, organism-based; how it was run: as §4
[17] = test system: Alternaria sp. 'fragaria'; assay: Antifungal activity against Alternaria fragaria after 3 to 7 days by microbroth dilution method; type: functional; how it was run: as §4
[18] = test system: Corynespora cassiicola; assay: Antifungal activity against Corynespora cassiicola after 3 to 7 days by microbroth dilution method; type: functional
How it was run: (§5)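 Microbroth dilution with fungal inoculum at 10^4 mycelial fragments/mL. Stock solutions were 1 mg/mL in DMSO. 20 μL stock was added to 180 μL culture, giving a top final concentration of 100 μg/mL, then serially diluted, in triplicate. Plates were held at 28 °C for 3–7 days and read for MIC; ketoconazole was the positive control.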

[19] = test system: Alternaria alternata; assay: Antifungal activity against Alternaria alternata after 3 to 7 days by microbroth dilution method; type: functional; how it was run: as §5
[20] = test system: Botrytis cinerea; assay: Antifungal activity against Botrytis cinerea Pers. after 3 to 7 days by microbroth dilution method; type: functional; how it was run: as §5
[21] = Antifungal activity against Cercospora personata after 3 to 7 days by microbroth dilution method; type: functional; conditions: Nothopassalora personata; how it was run: as §5
[22] = test system: Verticillium dahliae; assay: Antifungal activity against Verticillium dahliae Kleb after 3 to 7 days by microbroth dilution method; type: functional; how it was run: as §5
[23] = test system: Sclerotinia sclerotiorum; assay: Antifungal activity against Sclerotinia sclerotiorum after 3 to 7 days by microbroth dilution method; type: functional; how it was run: as §5
[24] = species on record: Homo sapiens; assay: Cytotoxicity against human T1224 cells in patient-derived organoid model after 48 hrs by CCK8 assay; type: functional, cell-based
How it was run: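 Patient-derived HCC cells (50 000) were embedded in Matrigel, set 20 min at 37 °C, then grown 6–8 days in DMEM/F12 with B27, 0.01% BSA, 2 mM glutamine, penicillin/streptomycin, 10 ng/mL FGF basic, 50 ng/mL EGF and 50 ng/mL HGF to form organoids. Medium was changed every 2 days.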

Compound | MIC [9] [µg/mL] | Activity [14] | Activity [15] | Activity [16] | MIC [17] [µg/mL] | also measured
CC[C@@]1(O)C(=O)OCc2c1cc1n(c2=O)Cc2cc3ccccc3nc2-1 [CAMPTOTHECIN] | – | – | – | – | – | IC50 [1]: 0.00032 to 0.0318 µM; IC50 [2]: 0.00032 to 0.0318 µM; IC50 [3]: 0.00032 to 0.0318 µM; IC50 [4]: 0.00032 to 0.0318 µM; IC50 [5]: 0.00032 to 0.0318 µM; IC50 [6]: 0.00032 to 0.0318 µM; IC50 [7]: 0.00032 to 0.0318 µM
O=C(O)c1cn(C2CC2)c2cc(N3CCNCC3)c(F)cc2c1=O [CIPROFLOXACIN] | 1.56 (≈ 4.71 µM) | – | – | – | – | MIC [8]: 0.78 µg/mL (≈ 2.35 µM); MIC [10]: 0.78 to 1.56 µg/mL (≈ 2.35 to 4.71 µM); MIC [11]: 0.78 to 1.56 µg/mL (≈ 2.35 to 4.71 µM); MIC [12]: 0.78 to 1.56 µg/mL (≈ 2.35 to 4.71 µM); MIC [13]: 0.78 to 1.56 µg/mL (≈ 2.35 to 4.71 µM)
CC(C)=CCc1cccc2[nH]c3c(c12)C[C@@H]1CC[C@]2(O)[C@](C)(CCC(=O)[C@@]24O[C@@H]4[C@@H]2O[C@H](C=C(C)C)OC(C)(C)[C@@H]2O)[C@@]31C | 12.5 to 25 (≈ 20.7 to 41.4 µM) | Active | Active | Active | – | MIC [8]: 12.5 to 25 µg/mL (≈ 20.7 to 41.4 µM); MIC [10]: 12.5 to 25 µg/mL (≈ 20.7 to 41.4 µM); MIC [11]: 12.5 to 25 µg/mL (≈ 20.7 to 41.4 µM); MIC [12]: 12.5 to 25 µg/mL (≈ 20.7 to 41.4 µM); MIC [13]: 12.5 to 25 µg/mL (≈ 20.7 to 41.4 µM)
CC(C)(Cl)[C@H](O)Cc1ccc2c3c([nH]c2c1)[C@@]1(C)[C@@H](CC[C@@]2(O)[C@@]45O[C@@H]4[C@@H]4O[C@H]([C@H]6OC6(C)C)OC(C)(C)[C@H]4O[C@H]5CC[C@@]21C)C3 | – | Active | Active | Active | 6.25 to 50 (≈ 9.52 to 76.2 µM) | –
CC(C)(O)[C@H]1O[C@H]2CC[C@@]3(C)[C@@](O)(CC[C@H]4Cc5c([nH]c6cccc(C[C@H](O)C(C)(C)Cl)c56)[C@@]43C)[C@]23O[C@@H]3[C@@H]1O | 50 (≈ 87.1 µM) | Active | Active | Active | 6.25 to 50 (≈ 10.9 to 87.1 µM) | –
CC(C)=CCc1cccc2[nH]c3c(c12)C[C@@H]1CC[C@@]2(O)[C@@]45O[C@@H]4[C@H](O)[C@@H](C(C)(C)O)O[C@H]5CC[C@]2(C)[C@@]31C | 12.5 (≈ 24 µM) | Active | Active | Active | 6.25 to 50 (≈ 12 to 95.8 µM) | MIC [18]: 6.25 to 25 µg/mL (≈ 12 to 47.9 µM); MIC [19]: 6.25 to 25 µg/mL (≈ 12 to 47.9 µM); MIC [20]: 6.25 to 25 µg/mL (≈ 12 to 47.9 µM); MIC [21]: 6.25 to 25 µg/mL (≈ 12 to 47.9 µM); MIC [22]: 6.25 to 25 µg/mL (≈ 12 to 47.9 µM); MIC [23]: 6.25 to 25 µg/mL (≈ 12 to 47.9 µM); MIC [8]: 25 µg/mL (≈ 47.9 µM); IC50 [1]: 16.3 to 37.8 µM; IC50 [2]: 16.3 to 37.8 µM; IC50 [3]: 16.3 to 37.8 µM; IC50 [4]: 16.3 to 37.8 µM; IC50 [5]: 16.3 to 37.8 µM; IC50 [6]: 16.3 to 37.8 µM; IC50 [7]: 16.3 to 37.8 µM; Activity [24]: Active
CC(C)=C[C@H]1O[C@H]2[C@H]3O[C@@]34[C@H](CC[C@@]3(C)[C@@]4(O)CC[C@H]4Cc5c([nH]c6cccc(C[C@H](O)C(C)(C)O)c56)[C@@]43C)O[C@@H]2C(C)(C)O1 | – | Active | Active | Active | 6.25 to 50 (≈ 10.1 to 80.4 µM) | –
COC(C)(C)[C@@H](O)Cc1cccc2[nH]c3c(c12)C[C@@H]1CC[C@@]2(O)[C@@]45O[C@@H]4[C@H](O)[C@@H](C(C)(C)O)O[C@H]5CC[C@]2(C)[C@@]31C | – | Active | Active | Active | 6.25 to 50 (≈ 11 to 87.8 µM) | –
CC(C)(O)[C@@H](O)Cc1cccc2[nH]c3c(c12)C[C@@H]1CC[C@@]2(O)[C@@]45O[C@@H]4[C@@H]4O[C@H]([C@H]6OC6(C)C)OC(C)(C)[C@H]4O[C@H]5CC[C@]2(C)[C@@]31C | – | Active | Active | Active | 6.25 to 50 (≈ 9.8 to 78.4 µM) | –
CC(=O)N1CCN(c2ccc(OCC3COC(Cn4ccnc4)(c4ccc(Cl)cc4Cl)O3)cc2)CC1 (configuration not stated) [KETOCONAZOLE] | – | – | – | – | 0.78 (≈ 1.47 µM) | MIC [18]: 0.78 to 1.56 µg/mL (≈ 1.47 to 2.94 µM); MIC [19]: 0.78 to 1.56 µg/mL (≈ 1.47 to 2.94 µM); MIC [20]: 0.78 to 1.56 µg/mL (≈ 1.47 to 2.94 µM); MIC [21]: 0.78 to 1.56 µg/mL (≈ 1.47 to 2.94 µM); MIC [22]: 0.78 to 1.56 µg/mL (≈ 1.47 to 2.94 µM); MIC [23]: 0.78 to 1.56 µg/mL (≈ 1.47 to 2.94 µM)
CC(C)(O)[C@H]1O[C@H]2CC[C@@]3(C)[C@@](O)(CC[C@H]4Cc5c([nH]c6cc(C[C@H](O)C(C)(C)Cl)ccc56)[C@@]43C)[C@]23O[C@@H]3[C@@H]1O | – | Active | Active | Active | 6.25 to 50 (≈ 10.9 to 87.1 µM) | –
CC(C)=C[C@H]1O[C@H]2[C@H]3O[C@@]34[C@H](CC[C@@]3(C)[C@@]4(O)CC[C@H]4Cc5c([nH]c6cc(C[C@H](O)C(C)(C)O)ccc56)[C@@]43C)O[C@@H]2C(C)(C)O1 | – | Active | Active | Active | 6.25 to 50 (≈ 10.1 to 80.4 µM) | –
CC(C)=C[C@H]1O[C@H]2[C@H]3O[C@@]34[C@H](CC[C@@]3(C)[C@@]4(O)CC[C@H]4Cc5c([nH]c6cccc(C[C@H](O)C(C)(C)Cl)c56)[C@@]43C)O[C@@H]2C(C)(C)O1 | – | Active | Active | Active | 6.25 to 50 (≈ 9.76 to 78.1 µM) | –
